Assay [1] is described as follows: Inhibitory activity against the primary liver carcinoma (PLC) cell line PLC/PRF/5. Type of assay: functional, Homo sapiens.
The nature of assay [2]: Inhibitory activity against colchicine resistant parent primary liver carcinoma (PLC) cell line PLC/PRF/5. Type of assay: functional, Homo sapiens. Put shortly: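 PLC/PRF/5 cells were precultured 24 h at 37 °C in 5% CO₂ in 96-well plates, then given colchicine at 0.5 μg/mL. Test compounds were added in dilutions of 10⁻²–10⁻⁶ μg/mL and incubated 72 h at 37 °C in 5% CO₂. Survival was read by MTT. IC50 is the μg/mL giving 50% growth inhibition of the colchicine-resistant cells.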

Structures are written as SMILES. Converted amounts (≈) assume the structure as drawn. Some results are limits rather than exact numbers.

Take `CC(=O)O[C@H]1[C@H]2O[C@]23[C@@H]2CC[C@@H]4C[C@@H](OC(=O)/C=C/c5ccccc5)CC[C@]4(C)[C@H]2CC[C@]3(C)[C@H]1c1ccc(=O)oc1`: the IC50 (usually the point on the concentration scale where inhibition reaches its midpoint) in assay [1] was 6.4 µg/mL (≈ 11.2 µM); in assay [2] it was 9.8 µg/mL (≈ 17.1 µM).
For `CCOC(=O)C/C=C/C1=CO[C@]23CCC1[C@@]2(C)CC[C@H]1[C@H]3CC[C@@H]2C[C@@H](O)CC[C@@]21C`, in that order: 7.5 µg/mL (≈ 17.5 µM) and 9.5 µg/mL (≈ 22.2 µM).
Consider `COC(=O)C/C=C/C1=CO[C@]23CCC1[C@@]2(C)CC[C@H]1[C@H]3CC[C@@H]2C[C@@H](OC(C)=O)CC[C@@]21C`, for which the IC50 in assay [1] was 6.6 µg/mL (≈ 14.5 µM); in assay [2] it was 41 µg/mL (≈ 89.8 µM).
The corresponding values for `C[C@]12CC[C@H](O)C[C@H]1CC[C@@H]1[C@@H]2CC[C@]2(C)[C@@H](c3ccc(=O)oc3)[C@@H](O)[C@H]3O[C@]132` [DESACETYLCINOBUFAGIN] are 0.52 µg/mL (≈ 1.3 µM) and 4.8 µg/mL (≈ 12 µM).
For `C[C@]12CCC(=O)C[C@H]1CCC1C2CC[C@]2(C)[C@@H](c3ccc(=O)oc3)C[C@@H]3O[C@@]132` (stereo partly specified), in that order: 8.7 µg/mL (≈ 22.7 µM) and 43 µg/mL (≈ 112 µM).
For `CC(=O)O[C@H]1CC[C@@]2(C)[C@H](CC[C@@H]3[C@@H]2[C@H](O)C[C@]2(C)[C@@H](c4ccc(=O)oc4)CC[C@]32O)C1`, in that order: 0.06 µg/mL (≈ 0.135 µM) and 0.66 µg/mL (≈ 1.48 µM).
Consider `C[C@]12CC[C@H](OC(=O)CCCCCCC(=O)O)C[C@H]1CC[C@@H]1[C@@H]2CC[C@]2(C)[C@@H](c3ccc(=O)oc3)CC[C@]12O`, for which the values for the IC50 in assay [1] and in assay [2] were 0.00075 µg/mL (≈ 0.00138 µM) and 0.0036 µg/mL (≈ 0.00663 µM), respectively.
For `COC(=O)CCCCCCC(=O)O[C@H]1CC[C@@]2(C)[C@H](CC[C@@H]3[C@@H]2CC[C@]2(C)[C@@H](c4ccc(=O)oc4)CC[C@]32O)C1`, in that order: 0.009 µg/mL (≈ 0.0162 µM) and 0.094 µg/mL (≈ 0.169 µM).
Regarding `CC(=O)O[C@@H]1CC[C@]2(C)C3CC[C@]4(C)[C@@H](c5ccc(=O)oc5)C[C@@H]5O[C@@]54C3CC[C@@H]2C1` (stereo partly specified), the IC50 in assay [1] worked out at 4.7 µg/mL (≈ 11 µM); in assay [2], 43 µg/mL (≈ 101 µM).
For `COC(=O)C/C=C(\C=O)C1[C@@H](O)C(=O)[C@H]2[C@@H]3CC[C@@H]4C[C@@H](O)CC[C@]4(C)[C@H]3CC[C@]12C` (stereo partly specified), in that order: 8.4 µg/mL (≈ 19.4 µM) and greater than 50 µg/mL.
The corresponding values for `C[C@]12CC[C@H](O)C[C@H]1CC[C@@H]1[C@@H]2CC[C@]2(C)[C@@H](c3ccc(=O)oc3)CC[C@]12O` [BUFALIN] are 0.00028 µg/mL (≈ 0.000724 µM) and 0.00028 µg/mL (≈ 0.000724 µM).
For `CC(=O)O[C@H]1[C@H]2O[C@]23[C@@H]2CC[C@@H]4CC(=O)CC[C@]4(C)[C@H]2CC[C@]3(C)[C@H]1c1ccc(=O)oc1`, in that order: 0.056 µg/mL (≈ 0.127 µM) and 0.77 µg/mL (≈ 1.75 µM).
Turning to `C[C@]12CC[C@H](O)C[C@H]1CC[C@H]1[C@H]3C(=O)C[C@H](c4ccc(=O)oc4)[C@@]3(C)CC[C@@H]12`, the IC50 in assay [1] was 0.82 µg/mL (≈ 2.13 µM); in assay [2] it was 12 µg/mL (≈ 31.2 µM).
As to `CC(=O)O[C@H]1[C@H]2O[C@]23[C@@H]2CC[C@@H]4C[C@H](O)CC[C@]4(C)[C@H]2CC[C@]3(C)[C@H]1c1ccc(=O)oc1`, the figures for the IC50 in assay [1] and in assay [2] were 0.098 µg/mL (≈ 0.221 µM) and 0.9 µg/mL (≈ 2.03 µM), respectively.
Consider `CC(=O)O[C@H]1[C@H]2O[C@]23[C@@H]2CC[C@@H]4C[C@@H](OC(=O)CCC(=O)O)CC[C@]4(C)[C@H]2CC[C@]3(C)[C@H]1c1ccc(=O)oc1`, for which the IC50 in assay [1] is 0.85 µg/mL (≈ 1.57 µM); in assay [2], 0.96 µg/mL (≈ 1.77 µM).
With `CC(=O)O[C@H]1CC[C@@]2(C)[C@H](CC[C@@H]3[C@@H]2CC[C@]2(C)[C@@H](c4ccc(=O)oc4)CC(=O)[C@@H]32)C1`, the IC50 in assay [1] was determined as 0.55 µg/mL (≈ 1.29 µM); in assay [2], 1.8 µg/mL (≈ 4.22 µM).
`CC(=O)O[C@H]1CC[C@@]2(C)[C@H](CC[C@@H]3[C@@H]2CC[C@]2(C)[C@@H](c4ccc(=O)oc4)C[C@H](O)[C@]32O)C1`: the IC50 in assay [1] is 0.71 µg/mL (≈ 1.6 µM); in assay [2], 5.6 µg/mL (≈ 12.6 µM).
Regarding `CC(=O)O[C@H]1CC[C@@]2(C)[C@H](CC[C@@H]3[C@@H]2CC[C@]2(C)[C@@H](c4ccc(=O)oc4)CC(=O)[C@]32O)C1`, the IC50 in assay [1] was 0.077 µg/mL (≈ 0.174 µM); in assay [2], 6.4 µg/mL (≈ 14.5 µM).
For `C[C@]12CCC(=O)C[C@H]1CC[C@@H]1[C@@H]2CC[C@]2(C)[C@@H](c3ccc(=O)oc3)CC(=O)[C@@H]12`, the half-maximal inhibitory concentration (IC50) in assay [1] was found to be 7 µg/mL (≈ 18.3 µM); in assay [2] it was 10 µg/mL (≈ 26.1 µM).
`CC(=O)O[C@H]1CC[C@@]2(C)[C@H](CC[C@@H]3[C@@H]2CC[C@]2(C)[C@@H](c4ccc(=O)oc4)[C@@H](OC(=O)CCC(=O)O)[C@H]4O[C@]342)C1`: the IC50 in assay [1] is 50 µg/mL (≈ 92.1 µM); in assay [2], greater than 50 µg/mL.
The corresponding values for `C[C@]12CC[C@H](O)C[C@H]1CC[C@@H]1[C@@H]2CC[C@]2(C)[C@@H](c3ccc(=O)oc3)CC(=O)[C@@H]12` are 8.2 µg/mL (≈ 21.3 µM) and 12 µg/mL (≈ 31.2 µM).
Take `C[C@]12CC[C@H](O)C=C1CCC1C2CC[C@]2(C)[C@@H](c3ccc(=O)oc3)CC[C@]12O` (stereo partly specified): the figures for the IC50 in assay [1] and in assay [2] were 0.00031 µg/mL (≈ 0.000806 µM) and 0.00032 µg/mL (≈ 0.000832 µM), respectively.
As to `C[C@]12CC[C@@H](O)C[C@H]1CC[C@@H]1[C@@H]2CC[C@]2(C)[C@@H](c3ccc(=O)oc3)C[C@H]3O[C@]132`, the IC50 in assay [1] came out at 8.3 µg/mL (≈ 21.6 µM); in assay [2], 43 µg/mL (≈ 112 µM).
For `COC(=O)C/C=C/C1=CO[C@]23C[C@H](OC(C)=O)C1[C@@]2(C)CC[C@H]1[C@H]3CC[C@@H]2C[C@@H](OC(C)=O)CC[C@@]21C`, in that order: 49 µg/mL (≈ 95.2 µM) and 50 µg/mL (≈ 97.2 µM).
The corresponding values for `CC(=O)O[C@H]1[C@H]2O[C@]23[C@@H]2CC[C@@H]4C[C@@H](OC(=O)CCCCCCC(=O)O)CC[C@]4(C)[C@H]2CC[C@]3(C)[C@H]1c1ccc(=O)oc1` are 0.01 µg/mL (≈ 0.0167 µM) and 0.06 µg/mL (≈ 0.1 µM).
Regarding `C[C@]12CC[C@H](O)C[C@H]1CC[C@@H]1[C@@H]2[C@H](O)C[C@]2(C)[C@@H](c3ccc(=O)oc3)CC[C@]12O` [GAMABUFOTALIN], the IC50 stood at 0.00023 µg/mL (≈ 0.000571 µM) in assay [1] and 0.0008 µg/mL (≈ 0.00199 µM) in assay [2].
Take `CC(=O)O[C@H]1CC[C@@]2(C)[C@H](CC[C@@H]3[C@@H]2CC[C@]2(C)[C@@H](c4ccc(=O)oc4)[C@@H](OC(C)=O)[C@H]4O[C@]342)C1`: the 50% inhibitory concentration (IC50) in assay [1] is 0.04 µg/mL (≈ 0.0825 µM); in assay [2], 0.092 µg/mL (≈ 0.19 µM).
For `CCOC(=O)C/C=C/C1=CO[C@]23CCC1[C@@]2(C)CC[C@H]1[C@H]3CC[C@@H]2C[C@@H](OC(C)=O)CC[C@@]21C`, in that order: 6.4 µg/mL (≈ 13.6 µM) and 41 µg/mL (≈ 87.1 µM).
Take `CC(=O)O[C@H]1[C@H]2O[C@]23[C@@H]2CC[C@]4(O)C[C@@H](O)CC[C@]4(C)[C@H]2CC[C@]3(C)[C@H]1c1ccc(=O)oc1` [CINOBUFOTALIN]: the results for the IC50 in assay [1] and in assay [2] were 0.001 µg/mL (≈ 0.00218 µM) and 0.008 µg/mL (≈ 0.0174 µM), respectively.
For `C[C@]12CC[C@H](O)C[C@H]1CC[C@@H]1[C@@H]2CC[C@]2(C)[C@@H](c3ccc(=O)oc3)C[C@H](O)[C@]12O`, in that order: 35 µg/mL (≈ 86.9 µM) and 30 µg/mL (≈ 74.5 µM).
The corresponding values for `C[C@]12CC[C@@H](O)C[C@H]1CC[C@@H]1[C@@H]2CC[C@]2(C)[C@@H](c3ccc(=O)oc3)CC[C@]12O` are 0.076 µg/mL (≈ 0.197 µM) and 0.077 µg/mL (≈ 0.199 µM).
For the compound `C[C@]12CC[C@H](O)C[C@@]1(O)CCC1C2CC[C@]2(C)[C@@H](c3ccc(=O)oc3)C[C@@H]3O[C@@]132` (stereo partly specified), the IC50 in assay [1] turned out to be 0.52 µg/mL (≈ 1.3 µM); in assay [2], 0.49 µg/mL (≈ 1.22 µM).
`C[C@]12CCC3C(CC[C@@H]4C[C@@H](O)CC[C@]34C)C1=CC[C@@H]2C1=CC(=O)OC1` (stereo partly specified): the IC50 in assay [1] amounted to 0.36 µg/mL (≈ 1.01 µM); in assay [2], 0.73 µg/mL (≈ 2.05 µM).
For `CC(=O)O[C@H]1[C@H]2O[C@]23[C@@H]2CC[C@@H]4C[C@@H](O)CC[C@]4(C)[C@H]2CC[C@]3(C)[C@H]1c1ccc(=O)oc1` [CINOBUFAGIN], in that order: 0.00074 µg/mL (≈ 0.00167 µM) and 0.00092 µg/mL (≈ 0.00208 µM).
As to `CC(=O)O[C@H]1CC[C@@]2(C)[C@H](CC[C@@H]3[C@@H]2CC[C@]2(C)[C@@H](c4ccc(=O)oc4)CC[C@]32O)C1`, the IC50 came out at 0.0002 µg/mL (≈ 0.000467 µM) in assay [1] and 0.009 µg/mL (≈ 0.021 µM) in assay [2].
For `CC(=O)O[C@@H]1C[C@]2(C)[C@@H](c3ccc(=O)oc3)CC[C@]2(O)[C@@H]2CC[C@@H]3CC(=O)CC[C@]3(C)[C@H]21`, in that order: 0.79 µg/mL (≈ 1.79 µM) and 5.6 µg/mL (≈ 12.7 µM).
The corresponding values for `C[C@]12CCC3C(CC[C@@H]4C[C@@H](O)CC[C@]34C)C1=CC[C@@H]2c1ccc(=O)oc1` (stereo partly specified) are 0.83 µg/mL (≈ 2.25 µM) and 0.9 µg/mL (≈ 2.44 µM).
Turning to `C[C@]12CC[C@H](O)C[C@H]1CC[C@@H]1[C@@H]2CC[C@]2(C)[C@@H](c3ccc(=O)oc3)C[C@@H]3O[C@]312`, the IC50 was 20 µg/mL (≈ 52 µM) in assay [1] and 26 µg/mL (≈ 67.6 µM) in assay [2].

Source of the values: ChEMBL document CHEMBL1135672, “QSAR evaluation of the Ch'an Su and related bufadienolides against the colchicine-resistant primary liver carcinoma cell line PLC/PRF/5(1)” (J Med Chem, 2002).
